Assay results taken from ChEMBL document CHEMBL1240350, “In vitro activity of CEM-101 against Streptococcus pneumoniae and Streptococcus pyogenes with defined macrolide resistance mechanisms” (Antimicrob Agents Chemother, 2010).
Converted amounts (≈) assume the structure as drawn.

Key:
Streptococcus pneumoniae [1] = assay: Antibacterial activity against macrolide-resistant Streptococcus pneumoniae 1076 harboring erm(B) and mef(A) gene after 14 passages and 10 compound-free subculturing by retest method; format: functional
Summary of the method: (§1)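 Multistep selection by daily serial passage in subinhibitory drug concentrations. Medium was cation-adjusted Mueller-Hinton broth plus 5% lysed horse blood. Each day the next inoculum came from the tube 1–2 dilutions below the MIC whose turbidity matched the growth control, for up to 50 days. Clone MICs by CLSI macrodilution; identity to the parent confirmed by SmaI PFGE.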

Streptococcus pyogenes [2] = assay: Antibacterial activity against macrolide-resistant Streptococcus pyogenes 2011 harboring mef(A) gene after 50 passages following overnight incubation by agar dilution method
Streptococcus pneumoniae [3] = assay: Antibacterial activity against macrolide-susceptible Streptococcus pneumoniae 1077 after overnight incubation by agar dilution method; format: functional
Streptococcus pneumoniae [4] = assay: Antibacterial activity against macrolide-resistant Streptococcus pneumoniae 1635 harboring erm(A) gene after overnight incubation by agar dilution method; format: functional
Streptococcus pyogenes [5] = assay: Antibacterial activity against macrolide-resistant Streptococcus pyogenes harboring erm(A) gene after overnight incubation by agar dilution method; format: functional
Summary of the method: (§2)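 Agar dilution MICs on Mueller-Hinton agar with 5% sheep blood. Inoculum 10^4 CFU/spot, incubated overnight at 35°C in ambient air. Clinical S. pneumoniae or group A streptococcal isolates; resistance genotypes (erm(B), erm(A), mef(A)/mef(E)) were assigned by PCR. S. pneumoniae ATCC 49619 served as QC strain in each run. Range, MIC50 and MIC90 reported per phenotype group.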

Streptococcus pyogenes [6] = assay: Antibacterial activity against macrolide-susceptible Streptococcus pyogenes 2132 after overnight incubation by agar dilution method
Streptococcus pneumoniae [7] = assay: Antibacterial activity against macrolide-susceptible Streptococcus pneumoniae 7127 harboring S20N mutation in L4 ribosomal protein and A105V mutation in L22 ribosomal protein after 38 passages and 10 compound-free subculturing by retest method; format: functional
Streptococcus pyogenes [8] = assay: Antibacterial activity against macrolide-resistant Streptococcus pyogenes 237 harboring mutation in L4 ribosomal protein after overnight incubation by agar dilution method
Streptococcus pyogenes [9] = assay: Antibacterial activity against Streptococcus pyogenes harboring erm(B) gene after overnight incubation by agar dilution method; format: functional
Summary of the method: (§3)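 Clinical isolates collected 1998–2008, with macrolide-resistance genes confirmed by PCR. MICs by agar dilution on Mueller-Hinton agar with 5% sheep blood. Inoculum 10^4 CFU/spot, incubated overnight at 35°C in ambient air. S. pneumoniae ATCC 49619 was the quality-control strain in every run.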

Streptococcus pneumoniae [10] = assay: Antibacterial activity against Streptococcus pneumoniae harboring erm(B) gene after overnight incubation by agar dilution method; format: functional; summary of the method: as §3
Streptococcus pneumoniae [11] = assay: Antibacterial activity against macrolide-resistant Streptococcus pneumoniae 2686 harboring mutation in L4 ribosomal protein after overnight incubation by agar dilution method; format: functional
Streptococcus pneumoniae [12] = assay: Antibacterial activity against macrolide-resistant Streptococcus pneumoniae 2686 harboring mutation in L4 ribosomal protein after 22 passages and 10 compound-free subculturing by retest method; format: functional
Streptococcus pyogenes [13] = assay: Antibacterial activity against macrolide-resistant Streptococcus pyogenes 237 harboring mutation in L4 ribosomal protein after 20 passages and 10 compound-free subculturing by retest method
Streptococcus pyogenes [14] = assay: Antibacterial activity against macrolide-resistant Streptococcus pyogenes 237 harboring mutation in L4 ribosomal protein after 43 passages and 10 compound-free subculturing by retest method
Streptococcus pyogenes [15] = assay: Antibacterial activity against macrolide-resistant Streptococcus pyogenes 2094 harboring erm(A) gene after 34 passages and 10 compound-free subculturing by retest method
Streptococcus pneumoniae [16] = assay: Antibacterial activity against macrolide-resistant Streptococcus pneumoniae 24 harboring erm(B) gene after 14 passages and 10 compound-free subculturing by retest method; format: functional; summary of the method: as §1
Streptococcus pneumoniae [17] = assay: Antibacterial activity against macrolide-resistant Streptococcus pneumoniae harboring mef(A) gene after overnight incubation by agar dilution method; format: functional; summary of the method: as §2
Streptococcus pneumoniae [18] = assay: Antibacterial activity against macrolide-resistant Streptococcus pneumoniae 3009 harboring mutation in 23S rRNA after 25 passages and 10 compound-free subculturing by retest method; format: functional
Streptococcus pyogenes [19] = assay: Antibacterial activity against macrolide-resistant Streptococcus pyogenes 2094 harboring erm(A) gene after 43 passages and 10 compound-free subculturing by retest method
Streptococcus pyogenes [20] = assay: Antibacterial activity against macrolide-resistant Streptococcus pyogenes 2368 harboring erm(B) gene after 6 passages and 10 compound-free subculturing by retest method
Streptococcus pyogenes [21] = assay: Antibacterial activity against macrolide-resistant Streptococcus pyogenes 2094 harboring erm(A) gene after overnight incubation by agar dilution method
Streptococcus pneumoniae [22] = assay: Antibacterial activity against macrolide-resistant Streptococcus pneumoniae 2686 harboring mutation in L4 ribosomal protein after 25 passages and 10 compound-free subculturing by retest method; format: functional
Streptococcus pneumoniae [23] = assay: Antibacterial activity against macrolide-susceptible Streptococcus pneumoniae after overnight incubation by agar dilution method; format: functional; summary of the method: as §2
Streptococcus pneumoniae [24] = assay: Antibacterial activity against macrolide-resistant Streptococcus pneumoniae 3665 harboring mef(A) gene after overnight incubation by agar dilution method; format: functional
Streptococcus pneumoniae [25] = assay: Antibacterial activity against macrolide-susceptible Streptococcus pneumoniae 7127 harboring S20N mutation in L4 ribosomal protein and A105V mutation in L22 ribosomal protein after 29 passages and 10 compound-free subculturing by retest method; format: functional
Streptococcus pneumoniae [26] = assay: Antibacterial activity against macrolide-resistant Streptococcus pneumoniae harboring erm(B) gene after overnight incubation by agar dilution method; format: functional; summary of the method: as §2
Streptococcus pneumoniae [27] = assay: Antibacterial activity against Streptococcus pneumoniae harboring mef(A) gene after overnight incubation by agar dilution method; format: functional; summary of the method: as §3
Streptococcus pneumoniae [28] = assay: Antibacterial activity against macrolide-susceptible Streptococcus pneumoniae 7127 harboring S20N mutation in L4 ribosomal protein and A105V mutation in L22 ribosomal protein after 15 passages and 10 compound-free subculturing by retest method; format: functional
Streptococcus pyogenes [29] = assay: Antibacterial activity against macrolide-resistant Streptococcus pyogenes 2368 harboring erm(B) gene after overnight incubation by agar dilution method
Streptococcus pneumoniae [30] = assay: Antibacterial activity against penicillin-susceptible Streptococcus pneumoniae after overnight incubation by agar dilution method; format: functional
Summary of the method: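 Agar dilution on Mueller-Hinton agar supplemented with 5% sheep blood. Inoculum 10^4 CFU/spot, incubated overnight at 35°C in ambient air. Test strains were clinical pneumococcal isolates. S. pneumoniae ATCC 49619 was included as the quality control strain in each run. MIC range, MIC50 and MIC90 were reported for each susceptibility category.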

## CC[C@H]1OC(=O)[C@@](C)(F)C(=O)[C@H](C)[C@@H](O[C@@H]2O[C@H](C)C[C@H](N(C)C)[C@H]2O)[C@](C)(OC)C[C@@H](C)C(=O)[C@H](C)[C@H]2N(CCCCn3cc(-c4cccc(N)c4)nn3)C(=O)O[C@]12C [SOLITHROMYCIN]
Streptococcus pneumoniae [1]
  MIC: 2 µg/mL (≈ 2.37 µM)
Streptococcus pyogenes [2]
  MIC: 0.125 µg/mL (≈ 0.148 µM)
Streptococcus pneumoniae [3]
  MIC: 8 ng/mL (≈ 0.00947 µM)
Streptococcus pneumoniae [4]
  MIC: 8 ng/mL (≈ 0.00947 µM)
Streptococcus pyogenes [5]
  MIC50: 0.03 µg/mL (≈ 0.0355 µM)
  MIC90: 0.125 µg/mL (≈ 0.148 µM)
Streptococcus pyogenes [6]
  MIC: 8 ng/mL (≈ 0.00947 µM)
Streptococcus pneumoniae [7]
  MIC: 8 ng/mL (≈ 0.00947 µM)
Streptococcus pyogenes [8]
  MIC: 0.03 µg/mL (≈ 0.0355 µM)
Streptococcus pyogenes [9]
  MIC50: 0.5 µg/mL (≈ 0.592 µM)
  MIC90: 1 µg/mL (≈ 1.18 µM)
Streptococcus pneumoniae [10]
  MIC50: 0.03 µg/mL (≈ 0.0355 µM)
  MIC90: 0.5 µg/mL (≈ 0.592 µM)
Streptococcus pneumoniae [11]
  MIC: 0.03 µg/mL (≈ 0.0355 µM)
Streptococcus pneumoniae [12]
  MIC: 1 µg/mL (≈ 1.18 µM)
Streptococcus pyogenes [13]
  MIC: 0.5 µg/mL (≈ 0.592 µM)
Streptococcus pyogenes [14]
  MIC: 0.03 µg/mL (≈ 0.0355 µM)
Streptococcus pyogenes [15]
  MIC: 0.03 µg/mL (≈ 0.0355 µM)
Streptococcus pneumoniae [16]
  MIC: 0.06 µg/mL (≈ 0.071 µM)
Streptococcus pneumoniae [16]; Streptococcus pneumoniae, 24, read-out: MIC
  MIC: 0.06 µg/mL (≈ 0.071 µM)
Streptococcus pneumoniae [17]
  MIC50: 0.03 µg/mL (≈ 0.0355 µM)
  MIC90: 0.125 µg/mL (≈ 0.148 µM)
Streptococcus pneumoniae [18]
  MIC: 0.03 µg/mL (≈ 0.0355 µM)
Streptococcus pyogenes [19]
  MIC: 0.25 µg/mL (≈ 0.296 µM)
Streptococcus pyogenes [20]
  MIC: 0.5 µg/mL (≈ 0.592 µM)
Streptococcus pyogenes [21]
  MIC: 0.03 µg/mL (≈ 0.0355 µM)
Streptococcus pneumoniae [22]
  MIC: 0.016 µg/mL (≈ 0.0189 µM)
Streptococcus pneumoniae [23]
  MIC50: 8 ng/mL (≈ 0.00947 µM)
  MIC90: 0.015 µg/mL (≈ 0.0178 µM)
Streptococcus pneumoniae [24]
  MIC: 0.03 µg/mL (≈ 0.0355 µM)
Streptococcus pneumoniae [25]
  MIC: 0.016 µg/mL (≈ 0.0189 µM)
Streptococcus pneumoniae [26]
  MIC50: 0.03 µg/mL (≈ 0.0355 µM)
  MIC90: 0.5 µg/mL (≈ 0.592 µM)
Streptococcus pneumoniae [27]
  MIC50: 0.03 µg/mL (≈ 0.0355 µM)
  MIC90: 0.125 µg/mL (≈ 0.148 µM)
Streptococcus pneumoniae [28]
  MIC: 8 ng/mL (≈ 0.00947 µM)
Streptococcus pyogenes [29]
  MIC: 1 µg/mL (≈ 1.18 µM)
Streptococcus pneumoniae [30]
  MIC50: 0.03 µg/mL (≈ 0.0355 µM)
  MIC90: 0.125 µg/mL (≈ 0.148 µM)
